Results of several laboratories.

SMILES | test | test system | conditions | endpoint | value
COc1ccccc1C(=O)/C=C/c1cn(Cc2cn(-c3ccnc4cc(Cl)ccc34)nn2)c2ccccc12 | haemolysis | human | 50 µM, 1 h, pH 7.4 | haemolysis | 1.7%
CC1(CN)CCN(c2cnc3c(Sc4ccncc4Cl)n[nH]c3n2)CC1 |  | male Sprague-Dawley rat, plasma | intravenous, 2 mg/kg | clearance | 223 mL/min/kg
C=C(F)C(=O)N1CCN(c2nc(OC[C@@H]3CCCN3C)nc3c2CCN(c2cccc4cccc(Cl)c24)C3)C[C@@H]1CC#N |  | male Sprague-Dawley rat, plasma | intravenous, 5 mg/kg | clearance | 44 mL/min/kg
CN1Cc2c(N)cccc2C(=O)N1C1CCC(=O)NC1=O (centres unmarked) |  | male Sprague-Dawley rat, plasma | intravenous, 1 mg/kg | clearance | 31.8 mL/min/kg
O=C1CC[C@H](N2Cc3cc(N4CCN(CC5CCN(c6ccc([C@@H]7c8ccc(O)cc8CC[C@@H]7c7ccccc7)cc6)CC5)CC4)ccc3C2=O)C(=O)N1 |  | male Sprague-Dawley rat, plasma | intravenous, 5 mg/kg, fed | clearance | 15.4 mL/min/kg
O=C1c2ccncc2C(=O)c2c1[nH]c1ccccc21 |  | rat, plasma | intravenous, 1 mg/kg, single dose | clearance | 13.1 mL/min
Nc1ccc(/C=C/C(=O)NCc2cc3cc(-c4ccc(C(=O)N5CCC(F)(F)CC5)cc4)cc(-c4ccc(F)cc4)c3o2)cn1 |  | rat, plasma | intravenous, 1 mg/kg | clearance | 0.169 mL/min/kg
O=C(C=Cc1ccccc1)Nc1cc(-c2ccnc(N3CCC(O)CC3)c2)ccn1 |  | female Sprague-Dawley rat, plasma | intravenous, 5 mg/kg | clearance | 229 mL/min/kg
